Source: PubChem (several laboratories)
The list is not random: actives were taken first. Their share in the collection is about 2%.
MT1-MMP act inh – MT1-MMP (human) activation inhibition; P50281; HT1080 RFP-PRO-GFP cells, GFP/RFP ratio fluorescence, overnight; percent of plate control window, DMSO zero; GFP/RFP ratio change, % at 20 µM; hit rate 0.061% among 360,000; AID 651647;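 active = GFP/RFP ratio change of at least 30% with cell ATP level not reduced by more than half and red fluorescence within 50% of control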
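Test system: HT1080 RFP-PRO-GFP cells; Benchmarks: DMSO and RFP-L50D-GFP cell wells; Timing: cells overnight before dosing, compound overnight, 37 °C, 5% CO2; Compound: one 20 µM compound dose with 1% DMSO; Read-out: GFP/RFP fluorescence ratio.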
DAGLB inhibitor – diacylglycerol lipase beta (human) inhibition | hit rate 0.059% among 340,000 | AID 504411 | HEK293T DAGLB membrane lysate, EnzChek fluorogenic substrate | inhibition, % at 5.17 µM; in the data active = inhibition above about 34%;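 note: 0% = enzyme with vehicle and 100% = wells lacking enzyme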
Exocytosis inh – blocks lytic granule exocytosis; TALL-104 LAMP-1 surface exposure, flow cytometry; cells stimulated with thapsigargin and PMA; inhibition, % at 10 µM; hit rate 0.66% among 360,000; AID 651702;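 active = inhibition above about 55%, limit read from the data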
ABCB6 inh 2 – blocks the human ABCB6 transporter; K562-ABCB6 porphyrin accumulation, flow cytometry, 1 h; active compounds read low; fluorescence ratio to DMSO, % at 10 µM; hit rate 0.19% among 360,000; AID 602162;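 active = fluorescence ratio to DMSO below 75%, the collection mean minus 3 SD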;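 note: signal is porphyrin accumulated inside mitochondria; 100% equals median channel fluorescence of DMSO control wells; lower ratio means ABCB6 inhibition with less porphyrin fluorescence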
Target sequence (Q9NP58 whole entry, looked up): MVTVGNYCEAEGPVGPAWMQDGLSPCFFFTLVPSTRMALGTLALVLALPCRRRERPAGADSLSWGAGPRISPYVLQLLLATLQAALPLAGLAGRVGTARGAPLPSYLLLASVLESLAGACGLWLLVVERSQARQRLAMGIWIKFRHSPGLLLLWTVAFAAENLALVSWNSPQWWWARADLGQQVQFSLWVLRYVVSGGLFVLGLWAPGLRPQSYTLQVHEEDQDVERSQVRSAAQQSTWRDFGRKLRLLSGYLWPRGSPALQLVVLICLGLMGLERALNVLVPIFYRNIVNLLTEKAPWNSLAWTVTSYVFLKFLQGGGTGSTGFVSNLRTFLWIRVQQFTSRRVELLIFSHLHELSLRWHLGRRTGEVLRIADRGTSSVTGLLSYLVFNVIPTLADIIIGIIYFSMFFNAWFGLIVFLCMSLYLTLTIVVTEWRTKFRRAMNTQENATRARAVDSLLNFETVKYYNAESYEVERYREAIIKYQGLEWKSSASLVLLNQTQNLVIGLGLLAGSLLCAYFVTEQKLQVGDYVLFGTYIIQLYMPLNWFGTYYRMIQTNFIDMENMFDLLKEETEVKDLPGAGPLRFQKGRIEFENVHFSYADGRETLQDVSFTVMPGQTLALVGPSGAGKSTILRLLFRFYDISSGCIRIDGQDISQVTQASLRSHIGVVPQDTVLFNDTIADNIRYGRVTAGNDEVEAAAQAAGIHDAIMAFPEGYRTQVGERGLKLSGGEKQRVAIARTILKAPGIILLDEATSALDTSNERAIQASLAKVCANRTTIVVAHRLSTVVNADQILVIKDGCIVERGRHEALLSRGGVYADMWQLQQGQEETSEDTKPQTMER
FGF22 binding – binders of recombinant human FGF22 by thermal shift | activity (Tm shift, normalised), % at 9.99 µM | AID 651658 | SYPRO orange fluorescence; percent of sucrose octasulfate shift, DMSO zero | hit rate 1.5% among 340,000 | Q9HCT0;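 active = mean Tm shift, scaled 0 neutral to 100 positive control, at about 1.3% or above, every replicate too, limit read from the data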
VLA-4 inh – inhibition in a human VLA-4 binding assay; P13612; VLA-4 expressing cells, ligand binding flow cytometry; inhibition, % (about 7 µM as worked out from the volumes in the protocol); hit rate 0.2% among 330,000; in the data active = inhibition above about 50%
Active calls of the source: *.

Results for CCN(CC)C(=O)C1=C(C)N(Cc2ccc(C(C)(C)C)cc2)C(=O)C(CC(=O)NC2CCCCC2)C1 (centres undefined) ?
MT1-MMP act inh: -2.2; DAGLB inhibitor: -4.5; Exocytosis inh: -6.9; ABCB6 inh 2: 96.0; FGF22 binding: 0.1

Results for O=C(NC1CCCCC1)N[C@H]1C=C[C@@H](CC(=O)N2CCOCC2)O[C@H]1CO ?
FGF22 binding: -0.2

How did C[C@H](CO)N1C[C@H](C)[C@@H](CN(C)C(=O)Nc2cccc3ccccc23)Oc2c(NC(=O)Nc3ccc4c(c3)OCO4)cccc2C1=O do in these assays?
FGF22 binding: -0.6

What do the screens show for `CC(=O)Nc1ccc(S(=O)(=O)N2CCCC2C(=O)Nc2ccc3c(c2)OCCO3)cc1` (centres undefined)?
MT1-MMP act inh: 3.3; DAGLB inhibitor: 0.3; Exocytosis inh: 3.2; ABCB6 inh 2: 101.0; FGF22 binding: 43.9*; VLA-4 inh: 5.7

Results for O=C(CN1CCN(Cc2ccc(Cl)cc2)C1=O)NCc1cccs1 ?
MT1-MMP act inh: 0.6; DAGLB inhibitor: -1.9; Exocytosis inh: 2.1; ABCB6 inh 2: 98.0; FGF22 binding: 43.9*; VLA-4 inh: 0.5

Results for CN(c1cccc(NC(=O)c2ccc(N(C)S(=O)(=O)c3ccccc3)cc2)c1)S(C)(=O)=O ?
MT1-MMP act inh: -2.5; DAGLB inhibitor: 0.9; Exocytosis inh: -1.6; ABCB6 inh 2: 93.0; FGF22 binding: 0.1; VLA-4 inh: 0.0

How did CC1(C#CC[N+]2(C)CCCCC2)CCC2C(O1)c1ccccc1OC2(C)C (centres undefined) do in these assays?
MT1-MMP act inh: 1.1; DAGLB inhibitor: 0.3; Exocytosis inh: -5.2; ABCB6 inh 2: 100.0; FGF22 binding: 43.6*; VLA-4 inh: -3.8

How did Cc1ccc(S(=O)(=O)N[C@@H]2CC[C@H](CCNC(=O)C3CC3)O[C@@H]2CO)cc1 do in these assays?
FGF22 binding: 0.2

What do the screens show for `O=C(COC(=O)c1cnccn1)Nc1ccc(Cl)cn1`?
MT1-MMP act inh: -2.5; DAGLB inhibitor: 0.4; Exocytosis inh: 18.0; ABCB6 inh 2: 102.0; FGF22 binding: -0.1; VLA-4 inh: 4.2

How did COC(=O)CNC(=O)COC(=O)/C=C/c1ccc2ccccc2n1 do in these assays?
MT1-MMP act inh: -2.7; DAGLB inhibitor: 0.5; Exocytosis inh: 4.7; ABCB6 inh 2: 101.0; FGF22 binding: 43.1*; VLA-4 inh: 17.4

How did COC(=O)c1ccccc1NC(=O)COc1ccccc1 do in these assays?
MT1-MMP act inh: -7.2; DAGLB inhibitor: -9.5; Exocytosis inh: 13.0; ABCB6 inh 2: 97.0; VLA-4 inh: 9.3

How did O=C(NCc1ccc(F)cc1)[C@H]1C[C@H]2C(=O)N3CCC[C@H]3C(=O)N2[C@H]1c1ccc(O)cc1 do in these assays?
FGF22 binding: 0.3

Results for CS(=O)(=O)N(CC(=O)NCC1CCCO1)c1cccc([N+](=O)[O-])c1 (centres undefined) ?
MT1-MMP act inh: 0.1; DAGLB inhibitor: -2.0; Exocytosis inh: -1.9; ABCB6 inh 2: 97.0; FGF22 binding: 42.9*; VLA-4 inh: 0.9

What do the screens show for `CN(c1ccccc1)S(=O)(=O)c1cccc(NC(=O)COc2ccccc2)c1`?
MT1-MMP act inh: 2.5; DAGLB inhibitor: -4.2; Exocytosis inh: -1.6; ABCB6 inh 2: 89.0; FGF22 binding: -0.2; VLA-4 inh: 3.0

What do the screens show for `COc1ccc(/C=C/C(=O)NC(=S)NCC2CCCO2)cc1` (centres undefined)?
MT1-MMP act inh: 0.1; DAGLB inhibitor: 0.3; Exocytosis inh: 3.9; ABCB6 inh 2: 97.0; FGF22 binding: 43.7*; VLA-4 inh: 4.3

How did COc1ccc(C)cc1NS(=O)(=O)c1ccc2c(c1)CCN2C(C)=O do in these assays?
MT1-MMP act inh: 0.5; DAGLB inhibitor: -2.0; Exocytosis inh: -9.0; ABCB6 inh 2: 108.0; FGF22 binding: -0.5; VLA-4 inh: 7.4

What do the screens show for `COc1ccc(-c2nnn(CC(=O)N(CCO)C(C(=O)NC3CCCC3)c3ccncc3)n2)cc1` (centres undefined)?
MT1-MMP act inh: 3.8; Exocytosis inh: -1.8; ABCB6 inh 2: 86.0; FGF22 binding: 43.2*; VLA-4 inh: 2.7

How did CCN(C(=O)CSc1nnnn1C)C1CCCCC1 do in these assays?
MT1-MMP act inh: 1.8; DAGLB inhibitor: 4.1; Exocytosis inh: -8.4; ABCB6 inh 2: 102.0; FGF22 binding: -0.1; VLA-4 inh: 0.2

What do the screens show for `O=C(N/N=C/c1sc(N2CCOCC2)nc1-c1ccccc1)c1ccccc1F`?
VLA-4 inh: 0.0

Results for COc1ccc(C)cc1NS(=O)(=O)c1cn(C)nc1C ?
MT1-MMP act inh: -0.1; DAGLB inhibitor: -0.8; Exocytosis inh: 12.2; ABCB6 inh 2: 97.0; FGF22 binding: 43.1*; VLA-4 inh: 4.8

What do the screens show for `CCOC(=O)Cc1csc(SCn2nnc3ccccc3c2=O)n1`?
MT1-MMP act inh: 0.8; DAGLB inhibitor: -2.2; Exocytosis inh: -1.4; ABCB6 inh 2: 96.0; VLA-4 inh: -9.5

What do the screens show for `CCOC(=O)COc1cc2c(C(=O)OCC)c(C)oc2cc1Br`?
MT1-MMP act inh: 3.3; DAGLB inhibitor: -4.2; Exocytosis inh: 1.8; ABCB6 inh 2: 99.0; VLA-4 inh: 7.2

How did CCOc1ccc(S(=O)(=O)Nc2cccc(C)c2)c2cccnc12 do in these assays?
MT1-MMP act inh: -1.6; DAGLB inhibitor: -2.6; Exocytosis inh: 0.4; ABCB6 inh 2: 102.0; FGF22 binding: 43.0*; VLA-4 inh: 12.9

What do the screens show for `COc1ccc(NC(=O)Nc2ccc3c(c2)[C@@H]2C[C@H](CC(=O)N(C)C)O[C@@H](CO)[C@@H]2O3)cc1`?
FGF22 binding: 0.2

How did COc1ccccc1C(=O)NC(=S)Nc1ccc(NC(=O)c2ccco2)cc1 do in these assays?
MT1-MMP act inh: -4.0; DAGLB inhibitor: -2.5; Exocytosis inh: 68.0*; ABCB6 inh 2: 94.0; FGF22 binding: 1.5*; VLA-4 inh: 20.9

What do the screens show for `C[C@H](CO)N1C[C@H](C)[C@H](CN(C)Cc2ccccc2)Oc2ncc(-c3ccc(F)cc3)cc2C1=O`?
FGF22 binding: -0.1

Results for Cc1cccc(OCC(=O)NCC(c2cccs2)N2CCOCC2)c1 (centres undefined) ?
MT1-MMP act inh: -1.0; DAGLB inhibitor: 0.5; Exocytosis inh: 1.4; ABCB6 inh 2: 101.0; FGF22 binding: -0.7; VLA-4 inh: -0.4

What do the screens show for `Cc1c(Cl)c(=O)n2c(=O)c(Cl)c(C)n12`?
MT1-MMP act inh: 2.0; DAGLB inhibitor: -2.9; Exocytosis inh: -2.5; ABCB6 inh 2: 96.0; FGF22 binding: 43.7*; VLA-4 inh: -5.7

How did CC(C)C#Cc1cnc2c(c1)C(=O)N([C@H](C)CO)C[C@H](C)[C@H](CN(C)S(=O)(=O)c1cn(C)cn1)O2 do in these assays?
FGF22 binding: 0.1

What do the screens show for `COc1ccc(C(=O)NCCNc2ccc([N+](=O)[O-])cc2)cc1`?
MT1-MMP act inh: 2.4; DAGLB inhibitor: -0.8; Exocytosis inh: -0.3; ABCB6 inh 2: 97.0; FGF22 binding: 67.2*; VLA-4 inh: 6.9

What do the screens show for `CCCN(CCC)CC(O)Cn1cc(/C=C/C(=O)c2ccccc2)c2ccccc21` (centres undefined)?
MT1-MMP act inh: -13.6; DAGLB inhibitor: -2.4; Exocytosis inh: 92.3*; ABCB6 inh 2: 98.0; FGF22 binding: 0.3
